Reference: ChEMBL document CHEMBL3804761, “Synthesis of a stable and orally bioavailable englerin analogue” (Bioorg Med Chem Lett, 2016)

What was measured:
Assay type in all cases: functional
Malme-3M = experiment: Growth inhibition of human MALME-3M cells assessed as cell growth at 10 uM incubated for 48 hrs by sulforhodamine B assay relative to control; conditions: read-out: Activity
How it was run: (§1)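 Run in the standard NCI 60-cell-line screen. Cells were exposed to drug for two days, and the read-out was sulforhodamine B staining. Compound was tested at a single final concentration of 10 µM in every line, and results are reported as growth percent.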

[1] = Growth inhibition of human MOLT4 cells assessed as cell growth at 10 uM incubated for 48 hrs by sulforhodamine B assay relative to control; conditions: MOLT-4, 48 h, read-out: Activity; how it was run: as §1
MDA-MB-435 = experiment: Growth inhibition of human MDA-MB-435 cells assessed as cell growth at 10 uM incubated for 48 hrs by sulforhodamine B assay relative to control; conditions: MDA-MB-435, 48 h, read-out: Activity; how it was run: as §1
[2] = Growth inhibition of human SNB19 cells assessed as cell growth at 10 uM incubated for 48 hrs by sulforhodamine B assay relative to control; conditions: SNB-19, 48 h, read-out: Activity; how it was run: as §1
[3] = Growth inhibition of human RPMI8226 cells assessed as cell growth at 10 uM incubated for 48 hrs by sulforhodamine B assay relative to control; conditions: RPMI-8226, 48 h, read-out: Activity; how it was run: as §1
[4] = Growth inhibition of human Caki1 cells assessed as cell growth at 10 uM incubated for 48 hrs by sulforhodamine B assay relative to control; conditions: CAKI-1, 48 h, read-out: Activity; how it was run: as §1
[5] = Growth inhibition of human TK10 cells assessed as cell growth at 10 uM incubated for 48 hrs by sulforhodamine B assay relative to control; conditions: TK-10, 48 h, read-out: Activity
How it was run: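 NCI 60-cell line standard protocol, one-dose screen: single final concentration 10 µM, 2-day drug exposure, sulforhodamine B (SRB) endpoint; read-out is growth percent relative to untreated control.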

M14 [6] = experiment: Growth inhibition of human M14 cells assessed as cell growth at 10 uM incubated for 48 hrs by sulforhodamine B assay relative to control; conditions: M14, 48 h, read-out: Activity; how it was run: as §1
[7] = Growth inhibition of human SNB75 cells assessed as cell growth at 10 uM incubated for 48 hrs by sulforhodamine B assay relative to control; conditions: SNB-75, 48 h, read-out: Activity; how it was run: as §1
MDA-MB-231 [8] = experiment: Growth inhibition of human MDA-MB-231 cells assessed as cell growth at 10 uM incubated for 48 hrs by sulforhodamine B assay relative to control; conditions: MDA-MB-231, 48 h, read-out: Activity; how it was run: as §1
NCI-H322M = experiment: Growth inhibition of human NCI-H322M cells assessed as cell growth at 10 uM incubated for 48 hrs by sulforhodamine B assay relative to control; conditions: read-out: Activity; how it was run: as §1
[9] = Growth inhibition of human OVCAR4 cells assessed as cell growth at 10 uM incubated for 48 hrs by sulforhodamine B assay relative to control; conditions: OVCAR-4, 48 h, read-out: Activity; how it was run: as §1
SR = experiment: Growth inhibition of human SR cells incubated for 48 hrs by sulforhodamine B assay
How it was run: (§2)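 Tested in the standard NCI 60-cell-line protocol with two-day drug exposure and a sulforhodamine B endpoint. Compounds were first screened at a single final concentration of 10 µM, reported as growth percent. They were then run as five 10-fold dilutions starting from a high concentration of 100 µM to give dose-response curves.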

M14 [10] = experiment: Growth inhibition of human M14 cells incubated for 48 hrs by sulforhodamine B assay; conditions: M14, 48 h
How it was run: (§3)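 NCI 60-cell-line panel, standard protocol. Cells exposed to compound for two days, growth read by sulforhodamine B staining. Tested at five 10-fold dilutions, top concentration 100 µM, to give dose-response curves.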

[11] = Growth inhibition of human UACC62 cells incubated for 48 hrs by sulforhodamine B assay; conditions: UACC-62, 48 h; how it was run: as §2
[12] = Growth inhibition of human IGROV1 cells incubated for 48 hrs by sulforhodamine B assay; conditions: IGROV-1, 48 h; how it was run: as §3
[13] = Growth inhibition of human HCT15 cells incubated for 48 hrs by sulforhodamine B assay; conditions: HCT-15, 48 h; how it was run: as §3
SK-MEL-28 = experiment: Growth inhibition of human SK-MEL-28 cells incubated for 48 hrs by sulforhodamine B assay; conditions: SK-MEL-28, 48 h; how it was run: as §3
[14] = Growth inhibition of human HCT116 cells incubated for 48 hrs by sulforhodamine B assay; conditions: HCT-116, 48 h; how it was run: as §3
[15] = Growth inhibition of human RPMI8226 cells incubated for 48 hrs by sulforhodamine B assay; conditions: RPMI-8226, 48 h; how it was run: as §3
NCI-H23 = experiment: Growth inhibition of human NCI-H23 cells incubated for 48 hrs by sulforhodamine B assay; conditions: NCI-H23, 48 h; how it was run: as §3
[16] = Growth inhibition of human SNB75 cells incubated for 48 hrs by sulforhodamine B assay; conditions: SNB-75, 48 h; how it was run: as §2
U-251 = experiment: Growth inhibition of human U251 cells incubated for 48 hrs by sulforhodamine B assay; conditions: U-251, 48 h; how it was run: as §2
[17] = Growth inhibition of human SW620 cells incubated for 48 hrs by sulforhodamine B assay; conditions: SW-620, 48 h; how it was run: as §2
NCI/ADR-RES = experiment: Growth inhibition of human NCI/ADR-RES cells incubated for 48 hrs by sulforhodamine B assay; how it was run: as §3
SK-MEL-2 = experiment: Growth inhibition of human SK-MEL-2 cells incubated for 48 hrs by sulforhodamine B assay; conditions: SK-MEL-2, 48 h; how it was run: as §3
MDA-MB-468 = experiment: Growth inhibition of human MDA-MB-468 cells incubated for 48 hrs by sulforhodamine B assay; conditions: MDA-MB-468, 48 h; how it was run: as §3
MDA-MB-231 [18] = experiment: Growth inhibition of human MDA-MB-231 cells incubated for 48 hrs by sulforhodamine B assay; conditions: MDA-MB-231, 48 h; how it was run: as §3
[19] = read-out: pLC50 (the source's name) (converted)

CC(C)[C@@]12C[C@@H](NC(=O)CF)[C@@](C)(O1)[C@@H]1CC[C@@H](C)[C@H]1[C@@H]2OC(=O)/C=C/c1ccccc1
growth at 10 µM (Malme-3M): 106%
growth at 10 µM [1]: 96.5%
growth at 10 µM (MDA-MB-435): 106%
growth at 10 µM [2]: 104%
growth at 10 µM [3]: 94.3%
growth at 10 µM [4]: 80.9%
growth at 10 µM [5]: 104%
growth at 10 µM (M14 [6]): 96.7%
growth at 10 µM [7]: 87.9%
growth at 10 µM (MDA-MB-231 [8]): 102%
growth at 10 µM (NCI-H322M): 97.4%
growth at 10 µM [9]: 105%

CC(C)[C@@]12C[C@@H](NC(=O)CO)[C@@](C)(O1)[C@@H]1CC[C@@H](C)[C@H]1[C@@H]2OC(=O)/C=C/c1ccccc1
growth at 10 µM (Malme-3M): 95.2%
growth at 10 µM [1]: 76%
GI50 (SR): 13.5 µM
LC50 (SR): > 50.1 µM
TGI (SR; read-out: pTGI (converted)): 37.2 µM
growth at 10 µM (MDA-MB-435): 94.6%
GI50 (M14 [10]): 16.6 µM
LC50 (M14 [10]): > 50.1 µM
TGI (M14 [10]; read-out: pTGI (converted)): > 50.1 µM
GI50 [11]: 15.1 µM
LC50 (lethal concentration, 50% net cell kill) [11]: > 50.1 µM
TGI ([11]; read-out: pTGI (converted)): > 50.1 µM
growth at 10 µM [2]: 103%
GI50 [12]: > 50.1 µM
CC50 [12, 19]: > 50.1 µM
TGI ([12]; read-out: pTGI (converted)): > 50.1 µM
GI50 [13]: 16.6 µM
LC50 [13]: > 50.1 µM
TGI ([13]; read-out: pTGI (converted)): > 50.1 µM
GI50 (SK-MEL-28): 20.9 µM
LC50 (SK-MEL-28): > 50.1 µM
TGI (SK-MEL-28; read-out: pTGI (converted)): > 50.1 µM
growth at 10 µM [3]: 90.6%
GI50 [14]: 10.7 µM
LC50 [14]: > 50.1 µM
TGI ([14]; read-out: pTGI (converted)): 38 µM
growth at 10 µM [4]: 61.1%
growth at 10 µM [5]: 102%
GI50 [15]: 11.5 µM
CC50 [15, 19]: > 50.1 µM
TGI ([15]; read-out: pTGI (converted)): 42.7 µM
growth at 10 µM (M14 [6]): 103%
GI50 (NCI-H23): 14.8 µM
LC50 (NCI-H23): > 50.1 µM
TGI (NCI-H23; read-out: pTGI (converted)): > 50.1 µM
growth at 10 µM [7]: 59.6%
GI50 [16]: 9.77 µM
LC50 [16]: > 50.1 µM
TGI ([16]; read-out: pTGI (converted)): 43.7 µM
growth at 10 µM (MDA-MB-231 [8]): 97.2%
GI50 (U-251): 15.5 µM
LC50 (concentration giving 50% net cell kill) (U-251): > 50.1 µM
TGI (U-251; read-out: pTGI (converted)): > 50.1 µM
growth at 10 µM (NCI-H322M): 77.8%
GI50 [17]: 22.4 µM
LC50 (50% lethal concentration) [17]: > 50.1 µM
TGI ([17]; read-out: pTGI (converted)): > 50.1 µM
GI50 (NCI/ADR-RES): 3.47 µM
LC50 (NCI/ADR-RES): > 50.1 µM
TGI (NCI/ADR-RES; read-out: pTGI (converted)): > 50.1 µM
GI50 (SK-MEL-2): 14.8 µM
LC50 (SK-MEL-2): > 50.1 µM
TGI (SK-MEL-2; read-out: pTGI (converted)): 37.2 µM
GI50 (MDA-MB-468): 12.3 µM
CC50 (MDA-MB-468; [19]): > 50.1 µM
TGI (MDA-MB-468; read-out: pTGI (converted)): > 50.1 µM
GI50 (MDA-MB-231 [18]): 24.5 µM
CC50 (MDA-MB-231 [18]; [19]): > 50.1 µM
TGI (MDA-MB-231 [18]; read-out: pTGI (converted)): > 50.1 µM
